High-throughput results: PubChem, several laboratories
LANA-H2B inh: blocks KSHV LANA binding to histone H2A/H2B | Q9QR71 | cell-free LANA-H2A/H2B peptide, fluorescence polarization | inhibition, % (test concentration not listed) | 320,000 compounds, 0.6% hits; in the data active = inhibition mostly above about 10%, no sharp cut-off; inactive = mostly below about 6.7%
HDAC3 inhib: blocks human histone deacetylase 3 | O15379 | recombinant HDAC3, fluorogenic peptide/trypsin coupled, fluorescence | inhibition, % at 8.3 µM | 320,000 compounds, 0.15% hits | AID 2718; in the data active = inhibition above about 26%, passing the limit was not always enough
Arrestin-AP2 inh: inhibitors of human beta-arrestin and AP2 interaction; FITC-arrestin peptide / GST-AP2 beads, flow cytometry; AP2 beta2 appendage carries R879A mutation; inhibition, % at 10 µM; 340,000 compounds, 0.31% hits; AID 504490;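 active = inhibition above a set limit, near 3 SD of compounds lacking own fluorescence, cut at about 54% in these data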
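System: GST-tagged AP2 beta2-adaptin appendage (R879A) on 4 µm glutathione beads / Reagent: FITC-arrestin peptide, 50 nM / Detection: HyperCyt-sampled flow cytometry, FL1 channel, ex 488/em 535 nm / Timing: 12 min plus 1 h, RT / Buffer or medium: PBS plus Tween 20 (0.05%) and BSA (0.1%)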
T cell modulator: T cell immune modulation candidate | 330,000 compounds, 0.068% hits | response (vesicle binding), % at 7 µM | 2C CD8+ T cell-vesicle binding, flow cytometry; stronger effect = lower value | AID 2052;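 active = response, share of CD8 T cells binding vesicles, and their 90th percentile fluorescence all below set limits, cut at about 80% in these data, passing the limit was not always enough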;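 note: values below 100% mean blocked vesicle binding to the CD8+ T cells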
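Material: murine 2C transgenic CD8+ T lymphocytes / Also added: QL9-peptide-loaded Drosophila micro-vesicles bearing Ld, ICAM-1 and B7-1 / Schedule: binding step 1.5 h, 37 °C, antibody labelling 20 min, ice / Signal: flow cytometry, PE anti-B7-1 (FL2) versus Alexa647 anti-CD8 (FL8), PFA-fixed / Evaluation: percent CD8+ FL2 mean versus row control / Benchmarks: naked versus QL9-loaded vesicles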
Pemphigus Ab inh: blocks pemphigus antibody binding to human desmoglein-3; binding (percent of control), % at 10 µM; P32926; DSG3-coupled beads, scFv-anti-DSG3-GFP binding, flow cytometry; stronger effect = lower value; 310,000 compounds, 0.48% hits; AID 588358;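 active = binding more than 3 SD below its plate's average and above zero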
JMJD2C inh: human JMJD2C demethylase inhibition; AID 2099; Q9H3R0; 330,000 compounds, 0.069% hits; GST-JMJD2C(1-420) H3K9me3 demethylation, DELFIA europium; inhibition, % at 2.35 µM;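 active = more than half of a compound's replicate wells show inhibition beyond 50%, single wells judged on their own value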;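 note: signal counts dimethyl H3K9 product captured on neutravidin plate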
Numbers stand for hits. An excerpt weighted towards active compounds, which were near 1.6% of everything screened.

For COc1cc(/C=C2/C(=N)N3OC(C)=CC3=NC2=O)ccc1OC(=O)c1ccco1 the results were LANA-H2B inh inactive, HDAC3 inhib inactive, Arrestin-AP2 inh inactive, T cell modulator inactive, Pemphigus Ab inh 61 and JMJD2C inh inactive.
Screening Nc1ccc(-c2c3ccc(=O)cc-3oc3cc(O)ccc23)c(C(=O)O)c1 returned LANA-H2B inh 65, HDAC3 inhib inconclusive, Arrestin-AP2 inh inactive, T cell modulator inactive, Pemphigus Ab inh inactive and JMJD2C inh inactive.
Screening O=C(Nc1ccc(NC(=O)c2ccco2)c(Cl)c1)c1ccccc1 returned LANA-H2B inh 21.4, HDAC3 inhib inactive, Arrestin-AP2 inh inactive, T cell modulator inactive, Pemphigus Ab inh inactive and JMJD2C inh inactive.
CCOc1ccc(S(=O)(=O)NCCC(=O)NCC2(N3CCCCC3)CCCCC2)cc1 was read as LANA-H2B inh 167.6, HDAC3 inhib inactive, Arrestin-AP2 inh inactive, T cell modulator inactive, Pemphigus Ab inh inactive and JMJD2C inh inactive.
`COc1ccccc1S(=O)(=O)N(C)C[C@H]1OCc2cn(nn2)CCCC(=O)N([C@@H](C)CO)C[C@@H]1C` gave Pemphigus Ab inh inactive.
Screening C=CCn1c(COc2ccccc2)nc2ccccc21 returned LANA-H2B inh inactive, HDAC3 inhib inactive, Arrestin-AP2 inh inactive, T cell modulator inactive, Pemphigus Ab inh inactive and JMJD2C inh inactive.
`Cc1c(-c2ccc(Cl)cc2)oc(=O)c2c(N)n(-c3ccccc3)nc12` gave LANA-H2B inh inactive, HDAC3 inhib inactive, Arrestin-AP2 inh inactive, T cell modulator inactive, Pemphigus Ab inh -17.0 and JMJD2C inh inactive.
For CC1CN(C2CCCCC2)C(=S)N(c2ccccc2)C1=O (stereo not drawn) the results were Arrestin-AP2 inh inactive.
Screening COc1ccc(CCN=C(N)NS(=O)(=O)c2ccc(C)c(C)c2)cc1 returned LANA-H2B inh inactive, HDAC3 inhib inactive, Arrestin-AP2 inh inactive, T cell modulator inactive, Pemphigus Ab inh inactive and JMJD2C inh inactive.
`Cc1cc(C)c(NC(=O)c2cc(C(=O)O)ccc2C(=O)O)c([N+](=O)[O-])c1` gave LANA-H2B inh 12, HDAC3 inhib inactive, Arrestin-AP2 inh inactive, T cell modulator inactive, Pemphigus Ab inh inactive and JMJD2C inh inactive.
CCN(CC)c1ccc(/C=N/NC(=O)c2ccoc2C)c(O)c1 was read as LANA-H2B inh inactive, HDAC3 inhib inactive, Arrestin-AP2 inh inactive, T cell modulator inactive, Pemphigus Ab inh 48 and JMJD2C inh inactive.
For CCCn1c(NC(=O)c2ccc(Br)cc2)nc2ccccc21 the results were LANA-H2B inh inactive, HDAC3 inhib inactive, Arrestin-AP2 inh inactive, T cell modulator inactive, Pemphigus Ab inh 85 and JMJD2C inh inactive.
COC1=C(NCc2ccc3c(c2)OCO3)C(=O)C(OC)=C(NCc2ccc3c(c2)OCO3)C1=O was read as Arrestin-AP2 inh inactive and Pemphigus Ab inh -15.
COc1ccccc1Nc1nc2ccc(C)cc2cc1C#N was read as LANA-H2B inh inactive, HDAC3 inhib inactive, Arrestin-AP2 inh inactive, T cell modulator inactive, Pemphigus Ab inh inactive and JMJD2C inh inactive.
For COc1ccc(C2=NN(C(=O)c3ccco3)C(c3cc4ccccc4nc3Cl)C2)cc1 (stereo not drawn) the results were LANA-H2B inh inactive, HDAC3 inhib inactive, T cell modulator inactive and JMJD2C inh inactive.
`Cn1c(=O)[nH]c(=O)c2c1nc(N1CCNCC1)n2Cc1cccc2ccccc12` gave LANA-H2B inh 18, HDAC3 inhib inactive, Arrestin-AP2 inh inactive, T cell modulator inactive, Pemphigus Ab inh inactive and JMJD2C inh inactive.
Screening O=C(COc1ccc(Cl)cc1)Nc1ccc(N2CCN(C(=O)c3ccco3)CC2)cc1 returned LANA-H2B inh inactive, HDAC3 inhib inactive, Arrestin-AP2 inh inactive, T cell modulator inactive, Pemphigus Ab inh 72 and JMJD2C inh inactive.
`CC(Sc1nnc(-c2ccco2)n1C)C(=O)N1C(C)CCCC1C` (stereo not drawn) gave LANA-H2B inh inactive, HDAC3 inhib inactive, Arrestin-AP2 inh inactive, T cell modulator inactive and JMJD2C inh inactive.
COc1cccc(C(=O)Oc2cc(N)n(S(=O)(=O)c3ccc(C)cc3)n2)c1OC was read as LANA-H2B inh inactive, HDAC3 inhib 53.4, Arrestin-AP2 inh inactive, T cell modulator inactive and JMJD2C inh inactive.
`Cc1ccc(-c2ccc(/C=C(\C#N)C(N)=S)n2C)cc1` gave LANA-H2B inh 26, HDAC3 inhib inactive, Arrestin-AP2 inh inactive and T cell modulator inactive.
Screening O=C(CN1C(=O)NC2(CCCCCC2)C1=O)Nc1ccc(OC(F)(F)F)cc1 returned Pemphigus Ab inh inactive.
Screening O=C(NCc1cccc(F)c1F)C1CCC(=O)N(C2CCCCCC2)C1 (stereo not drawn) returned LANA-H2B inh inactive, HDAC3 inhib inactive, Arrestin-AP2 inh inactive, T cell modulator inactive, Pemphigus Ab inh inactive and JMJD2C inh inactive.
O=C(Cn1cnc2c(cnn2-c2ccccc2)c1=O)N1CCN(c2ccc(F)cc2)CC1 was read as LANA-H2B inh inactive, HDAC3 inhib inactive, Arrestin-AP2 inh inactive, T cell modulator inactive, Pemphigus Ab inh 86 and JMJD2C inh inactive.
O=C(NCCN1C(=O)S/C(=C\c2ccc(Cl)c(Cl)c2)C1=O)c1cnccn1 was read as LANA-H2B inh inactive, HDAC3 inhib inactive, Arrestin-AP2 inh inactive, T cell modulator inactive, Pemphigus Ab inh 88 and JMJD2C inh inactive.
Screening CC(C)(C)c1ccc(OCCCC(=O)NNC(=O)c2ccccc2O)cc1 returned LANA-H2B inh inactive, Arrestin-AP2 inh inactive, T cell modulator inactive, Pemphigus Ab inh inactive and JMJD2C inh inactive.
`CCOC(=O)c1cc(-c2ccccc2)sc1NC(=O)CSc1nncs1` gave LANA-H2B inh inactive, HDAC3 inhib inactive, Arrestin-AP2 inh inactive, T cell modulator inactive and JMJD2C inh inactive.
`Cc1cc([N+](=O)[O-])nn1CCC(=O)NC1CCCCCC1` gave LANA-H2B inh inactive, HDAC3 inhib inactive, Arrestin-AP2 inh inactive, T cell modulator inactive, Pemphigus Ab inh inactive and JMJD2C inh inactive.
For Cc1ccsc1C(=O)OCC(=O)NC1CCCCC1 the results were Pemphigus Ab inh inactive.
For CC(NCC(=O)Nc1ccccc1C(=O)NC1CC1)c1ccc(S(N)(=O)=O)cc1 (stereo not drawn) the results were LANA-H2B inh active, HDAC3 inhib inactive, Arrestin-AP2 inh inactive, T cell modulator inactive, Pemphigus Ab inh inactive and JMJD2C inh inactive.
COCCn1c(C)c(C)c(S(=O)(=O)c2ccccc2)c1N was read as LANA-H2B inh inactive, HDAC3 inhib inactive, Arrestin-AP2 inh inactive, T cell modulator inactive, Pemphigus Ab inh inactive and JMJD2C inh inactive.
Screening COc1cccc2c1O/C(=N\O)C(C(=O)Nc1ccc(C)cc1)C2 (stereo not drawn) returned LANA-H2B inh inactive, HDAC3 inhib inactive, Arrestin-AP2 inh inactive, T cell modulator inactive, Pemphigus Ab inh inactive and JMJD2C inh inactive.
